Screening results from PubChem BioAssay.
The list is not random: actives were taken first. Their share in the collection is about 1.8%.
UHRF1 binding = blocks human UHRF1 binding to methylated DNA. UHRF1 binding to methylated oligo, TR-FRET. Q96T88. 370,000 tested, 0.75% active. inhibition, % at 4.4 µM. AID 687016; in the data active = inhibition above about 21%;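 note: UHRF1 SRA domain binding a hemimethylated CpG hairpin DNA probe; 0% = median of test compound wells and 100% = reference inhibitor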
MBD2 inh = blocks human MBD2 binding to methylated DNA; TR-FRET, MBD2 binding to methylated oligonucleotide; 370,000 tested, 0.31% active; inhibition, % at 4.4 µM; in the data active = inhibition above about 13%
Target sequence (Q9UBB5 whole entry, looked up): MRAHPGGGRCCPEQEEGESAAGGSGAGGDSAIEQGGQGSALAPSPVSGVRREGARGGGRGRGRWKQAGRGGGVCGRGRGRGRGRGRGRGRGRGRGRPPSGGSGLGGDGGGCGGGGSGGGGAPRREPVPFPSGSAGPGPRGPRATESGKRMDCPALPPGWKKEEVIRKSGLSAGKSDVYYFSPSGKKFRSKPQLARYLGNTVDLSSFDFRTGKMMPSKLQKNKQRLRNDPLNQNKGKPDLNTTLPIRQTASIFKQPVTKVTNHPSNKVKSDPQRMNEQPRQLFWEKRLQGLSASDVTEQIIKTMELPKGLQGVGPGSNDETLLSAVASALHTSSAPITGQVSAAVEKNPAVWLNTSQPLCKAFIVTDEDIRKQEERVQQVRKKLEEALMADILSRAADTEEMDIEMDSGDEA
core dimer inh = blocks dimerization of HCV core protein. TR-FRET GST/Flag-core106 dimerization, 1536-well. inhibition, % at 5 µM. 300,000 tested, 0.33% active. AID 1899;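 active = inhibition above the mean of all tested compounds plus 3 SD, set per screening campaign, cut at about 45% in these data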
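System: GST/Flag-tagged HCV core106 proteins. Incubation: compound-protein-antibody incubation 4 h at 22.5 °C. Technique: HTRF with 340 nm excitation, 617/671 nm emission. Medium: KF-containing HEPES buffer, pH 7.45, DTT, CHAPS, BSA. Read-out: inhibition (%) from 671 over 617 nm ratio. Also added: Eu(K)-anti-GST 90 ng/mL plus XL665-anti-Flag 1 µg/mL.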
TDP2 inh = blocks human TDP2 phosphodiesterase activity. O95551. recombinant TDP2, T5PNP hydrolysis, p-nitrophenol absorbance 415 nm. inhibition, % at 12.8 µM. 370,000 tested, 0.34% active. AID 720702;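 active = inhibition above the mean of all tested compounds plus 3 SD, set per campaign, cut at about 25% in these data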;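 note: 0% = DMSO with enzyme and 100% = buffer with substrate but no TDP2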
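System: recombinant human TDP2 / Amount: 120 nM TDP2 per well / Also added: 5 mM T5PNP chromogenic substrate / Doses: 12.8 µM single point, 1% DMSO / Incubation: 2 h at 37 °C / Detection: p-Nitrophenol epi absorbance / Evaluation: % inhibition relative to enzyme-containing and enzyme-free wells / Repeats: singlicate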
LEDGF integ inh = blocks HIV-1 LEDGF/p75-dependent DNA integration; 370,000 tested, 0.64% active; inhibition, % at 3.7 µM; TR-FRET IN-LEDGF/p75 DNA integration, Eu/Cy5;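 active = inhibition above the screen-wide mean plus 3 SD, cut at about 13% in these data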;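 note: signal is the Cy5 over europium emission ratio at 671 and 618 nm; 0% = plate median of compound wells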
An asterisk follows results filed as active; · = no result shown.

SMILES	UHRF1 binding	MBD2 inh	core dimer inh	TDP2 inh	LEDGF integ inh
Cc1ccc(C(=O)Nc2nc(C)c(C(=O)N(C)C)s2)o1	-0.8	-0.7	2.5	-11.4	-2.9
C[C@@H]1ON(C)[C@H]2C[C@H]3c4cc(-c5ccc(F)cc5)ccc4CCN3C[C@@H]12	-1.3	-0.7	·	4.5	-1.7
CC(C)(C)c1nnc(N/N=C/c2ccccc2O)n(N)c1=O	-2.8	-0.6	-4.6	-6.0	-4.2
COc1cc(NC(=O)c2ccc(C)c([N+](=O)[O-])c2)ccc1NC(=O)c1ccco1	·	·	2.2	·	·
COc1cc(CC2COC(c3ccc(O)c(OC)c3)C2COC(C)=O)ccc1O (configuration not stated)	13.7	12.4	18.8	10.3	14.3*
COc1ccc(C=O)c(OC)c1	2.1	-5.6	-3.3	4.4	4.7
O=C(Nc1ccccc1N1CCOCC1)c1cnccn1	37.3*	-1.7	0.9	4.0	4.1
CC1=NOC(=O)/C1=C\c1ccc(-c2ccc(Cl)c(C(=O)O)c2)o1	28.3*	4.7	·	-18.9	7.0
Cc1cc(C)c2nc(-c3ccccn3)cc(C(=O)NCc3cc(C)n(C)n3)c2c1	-1.8	-6.1	1.9	-16.7	-2.0
COc1ccccc1N1CCN(CCOc2c(OC)cccc2OC)CC1	-0.8	-3.9	-4.4	8.4	-0.6
O=C(Nc1ccc(F)cc1)OCc1cn(Cc2ccc(F)cc2F)nn1	1.1	-9.3	·	5.8	-0.7
C=CCN(CC#Cc1ccc(C(F)(F)F)cc1)Cc1ccc(OC)cc1OC	4.2	-2.3	·	-0.9	-1.3
COC(=O)c1ccc2nc(-c3cccc(Cl)c3)c(Cc3ccsc3)n2c1	22.4*	9.1	·	3.0	-1.5
CCN(CC)CCCn1c(=S)[nH]c2ncccc2c1=O	21.1*	11.4	1.6	3.1	1.8
O[C@H](COc1cccc(Cl)c1)CN1CCC(C(O)(c2ccccc2)c2ccccc2)CC1	-1.6	-6.6	·	-14.3	6.8
CCN(CC)S(=O)(=O)c1cccc(NC(=O)COC(=O)C2COc3ccccc3O2)c1 (configuration not stated)	23.7*	0.3	2.4	9.0	0.8
O=C(NCc1ccccc1)C1=C[C@@H](c2ccccc2)C[C@@H](OCc2ccc(CO)cc2)O1	-3.8	5.0	9.4	-3.1	-1.9
CCN(C(=O)CSc1nnnn1C)C1CCCCC1	-2.5	-1.2	·	5.8	3.2
NS(=O)(=O)c1ccc(N=Nc2c(-c3ccccc3)[nH]n(-c3nc(-c4ccccc4)cs3)c2=O)cc1	1.2	-2.5	46.1*	0.2	1.0
O=C(Nc1ccc(Cl)c(Cl)c1)C1CCCN1S(=O)(=O)c1cccc2cccnc12 (configuration not stated)	-2.4	-2.3	·	3.5	-2.4
CS(=O)(=O)N(CC(=O)NC1CCCCCC1)Cc1ccccc1	5.5	0.0	-3.3	-9.8	4.1
CN(c1cccc(NC(=O)c2ccc(C(C)(C)C)cc2)c1)S(C)(=O)=O	22.8*	2.7	-2.2	-3.2	2.0
COc1cc(S(=O)(=O)N(Cc2cccnc2)Cc2ccco2)ccc1-n1cnnn1	21.2*	11.5	-0.3	7.5	8.8
Cc1ccc(S(=O)(=O)N2CCN(C(=O)CCC(=O)NCCc3ccc(S(N)(=O)=O)cc3)CC2)c(C)c1	43.8*	8.2	-0.5	3.4	-1.1
CCCCCCCCN1C(=O)[C@@H](CC(=O)NCCCN2CCCC2=O)C[C@@]2(C(=O)OC)C1=C[C@H](C(C)(C)C)O[C@@H]2C	34.5*	-1.1	·	-3.6	3.6
SMILES	UHRF1 binding	MBD2 inh	core dimer inh	TDP2 inh	LEDGF integ inh
Cc1ccc(-c2cc(C(=O)NCc3ccco3)c3ccccc3n2)o1	7.7	4.6	66.4*	12.0	15.4*
C=CCN1C(=O)[C@@H](CC(=O)NCc2cccc3ccccc23)[C@]2(C(=O)OCC)CCCCC/C=C/12	0.8	2.2	·	-8.3	8.1
N#Cc1c(N)sc(=S)c2c1CCCCC2	21.1*	10.0	3.6	10.8	19.2*
Cc1ccc(CN2C(=O)C3CCCN3c3ccc(S(=O)(=O)N4CCOCC4)cc32)cc1 (configuration not stated)	·	·	47.7*	·	·
COc1ccc(S[C@]2(C(=O)N3CCN(c4ncccn4)CC3)CC(=O)N(C(=O)c3ccccc3)[C@@H]2c2ccc(OC)cc2)cc1	-1.4	-1.3	·	1.4	0.2
Cn1cccc1/C=N/NC(=O)c1ccc[n+]([O-])c1	22.1*	0.7	-1.9	12.0	2.1
O=C(NCc1ccccc1)c1ccc2nc(-c3ccco3)c(-c3ccco3)nc2c1	-4.4	-9.7	72.7*	18.8	26.7*
CCc1nnc(NC(=O)CSc2sc3c(O)cc(=O)[nH]c3c2C#N)s1	35.3*	13.2*	-18.8	24.7*	12.5
Cn1c(=O)oc2cc(S(=O)(=O)Nc3ccccc3)ccc21	5.4	4.2	1.8	-4.1	4.1
O=C(Nc1nccs1)c1cc(-c2ccco2)nc2ccccc12	10.9	10.2	84.2*	2.4	11.1
O=C(c1c(F)cccc1F)N1CCC(Oc2cccnc2)CC1	1.5	-3.0	·	5.0	1.7
CC1(C#CC[N+]2(C)CCCCC2)CCC2C(O1)c1ccccc1OC2(C)C (configuration not stated)	23.8*	8.1	-5.3	6.8	4.9
CCCCn1nc(NC(=O)CC)c2cc3cc(OC)ccc3nc21	22.3*	10.9	-9.8	-17.6	-2.0
CCc1c(-c2ccccc2Br)ncn1CCc1ccccc1OC	-2.2	6.8	·	8.0	-2.5
Cc1ccc(-c2csc(NCCn3c(-c4ccncc4)nc4ccccc43)n2)cc1	22.3*	-4.1	-14.1	-8.8	0.0
CC(C)(C)c1ccc(S(=O)(=O)N2CCC(c3cn4ccccc4n3)CC2)cc1	-1.5	-1.8	·	-11.9	0.6
COC(=O)C1CN(Cc2ccc(C)cc2)CCS(=O)(=O)N1Cc1cn(Cc2ccccc2)nn1 (configuration not stated)	10.8	-2.6	·	3.2	8.2
CC(=O)N1CCOc2ccc(S(=O)(=O)NCCc3ccc(Cl)cc3)cc21	-1.4	-2.0	-3.5	-5.5	1.2
COc1ccccc1N1CCN(C(=O)C2CCCN(S(=O)(=O)c3ccc4c(c3)oc(=O)n4C)C2)CC1 (configuration not stated)	24.4*	7.2	-5.4	-3.0	-3.4
CCN(C)C1CN(Cc2cn(CCCOC)nn2)S(=O)(=O)C1 (configuration not stated)	6.7	-0.5	·	2.8	-0.4
O=C(NC1CCCCC1)C(c1ccc(Cl)cc1)N(C(=O)c1cnccn1)c1ccc2c(c1)OCO2 (configuration not stated)	22.2*	11.0	7.6	-0.5	-1.3
